This note sets out measurements from ChEMBL document CHEMBL1137518, “Synthesis, biological evaluation and molecular modelling of sulfonohydrazides as selective PI3K p110alpha inhibitors” (Bioorg Med Chem, 2007).

In assay [1] the target is T1, Phosphatidylinositol 4,5-bisphosphate 3-kinase catalytic subunit delta isoform (Homo sapiens, UniProt O00329).
T1 sequence (O00329 whole entry): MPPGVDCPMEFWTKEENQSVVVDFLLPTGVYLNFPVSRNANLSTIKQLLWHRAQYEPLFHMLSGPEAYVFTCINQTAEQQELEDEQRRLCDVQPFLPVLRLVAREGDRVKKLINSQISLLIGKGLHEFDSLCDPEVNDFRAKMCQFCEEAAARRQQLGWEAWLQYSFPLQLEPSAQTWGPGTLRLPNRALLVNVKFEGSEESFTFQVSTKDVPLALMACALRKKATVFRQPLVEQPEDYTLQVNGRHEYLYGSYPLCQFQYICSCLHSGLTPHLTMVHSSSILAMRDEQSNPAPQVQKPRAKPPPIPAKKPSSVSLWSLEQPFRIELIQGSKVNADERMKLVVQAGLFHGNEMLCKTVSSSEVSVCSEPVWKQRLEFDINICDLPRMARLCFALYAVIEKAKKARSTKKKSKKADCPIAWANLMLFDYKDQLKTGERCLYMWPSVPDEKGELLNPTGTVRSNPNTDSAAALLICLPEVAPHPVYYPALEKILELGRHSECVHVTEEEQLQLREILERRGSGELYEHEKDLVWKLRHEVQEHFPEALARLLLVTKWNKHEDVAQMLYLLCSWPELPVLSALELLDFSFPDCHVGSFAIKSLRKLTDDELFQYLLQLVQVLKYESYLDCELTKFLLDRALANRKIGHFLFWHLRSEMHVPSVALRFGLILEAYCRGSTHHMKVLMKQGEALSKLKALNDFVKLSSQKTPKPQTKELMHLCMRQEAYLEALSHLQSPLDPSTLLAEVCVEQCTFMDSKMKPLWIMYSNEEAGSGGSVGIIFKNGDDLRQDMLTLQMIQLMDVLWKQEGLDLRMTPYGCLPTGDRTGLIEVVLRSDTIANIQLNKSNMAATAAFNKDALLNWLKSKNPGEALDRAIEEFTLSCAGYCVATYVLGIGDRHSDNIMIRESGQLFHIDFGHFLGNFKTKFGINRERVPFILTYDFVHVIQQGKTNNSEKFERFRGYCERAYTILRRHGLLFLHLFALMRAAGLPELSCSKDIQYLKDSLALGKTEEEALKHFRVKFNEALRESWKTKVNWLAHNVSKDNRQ
The assay can be described thus: Inhibition of human recombinant p110delta. The method, boiled down:
(§1)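 Recombinant p110/p85 complexes (p110d/p85 commercial; p110a/p85 and p110b/p85 prepared in-house), 0.1 µg enzyme with 10 µg L-α-phosphatidylinositol in Tris-HCl pH 7.4/NaCl/EDTA buffer, 1% DMSO final. 1 h at room temperature, stopped with HCl. Lipids extracted, resolved by TLC, radiolabel quantified. Means of two experiments.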

In assay [2] the target is Phosphatidylinositol 4,5-bisphosphate 3-kinase catalytic subunit beta isoform (Homo sapiens, UniProt P42338). The assay can be described thus: Inhibition of human recombinant p110beta. The method, boiled down: as §1
Sequence of Phosphatidylinositol 4,5-bisphosphate 3-kinase catalytic subunit beta isoform (P42338 whole entry, canonical isoform): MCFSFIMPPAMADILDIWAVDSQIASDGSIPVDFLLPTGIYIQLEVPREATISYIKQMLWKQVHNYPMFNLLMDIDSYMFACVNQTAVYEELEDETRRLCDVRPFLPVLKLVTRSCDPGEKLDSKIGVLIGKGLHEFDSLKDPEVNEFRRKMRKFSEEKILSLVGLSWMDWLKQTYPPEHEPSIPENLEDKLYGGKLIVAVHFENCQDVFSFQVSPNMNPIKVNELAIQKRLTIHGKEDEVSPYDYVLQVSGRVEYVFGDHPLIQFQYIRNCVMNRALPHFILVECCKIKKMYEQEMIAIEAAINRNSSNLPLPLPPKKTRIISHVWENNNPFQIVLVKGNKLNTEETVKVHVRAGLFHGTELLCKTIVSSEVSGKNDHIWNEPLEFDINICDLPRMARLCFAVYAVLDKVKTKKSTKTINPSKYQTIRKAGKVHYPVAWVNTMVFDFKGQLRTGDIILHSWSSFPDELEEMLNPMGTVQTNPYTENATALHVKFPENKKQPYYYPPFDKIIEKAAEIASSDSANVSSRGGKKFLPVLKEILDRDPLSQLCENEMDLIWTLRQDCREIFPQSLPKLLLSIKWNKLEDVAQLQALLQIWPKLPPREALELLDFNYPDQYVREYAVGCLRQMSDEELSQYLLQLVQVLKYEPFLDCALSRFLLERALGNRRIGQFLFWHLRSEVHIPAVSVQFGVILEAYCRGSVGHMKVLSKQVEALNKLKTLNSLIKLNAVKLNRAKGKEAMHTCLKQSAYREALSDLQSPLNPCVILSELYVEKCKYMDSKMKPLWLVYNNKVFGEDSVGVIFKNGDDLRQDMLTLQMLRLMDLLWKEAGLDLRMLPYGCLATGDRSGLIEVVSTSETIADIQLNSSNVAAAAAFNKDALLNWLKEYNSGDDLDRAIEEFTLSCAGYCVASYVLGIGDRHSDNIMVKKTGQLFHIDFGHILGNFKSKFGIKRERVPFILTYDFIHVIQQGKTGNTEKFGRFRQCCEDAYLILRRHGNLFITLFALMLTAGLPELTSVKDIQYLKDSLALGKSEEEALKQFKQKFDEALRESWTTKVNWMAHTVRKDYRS
Assay [3] in a line: Antiproliferative activity against human NZOV9 cells. In kind it is functional, cell-based. The gist of the method: (§2)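 Early-passage human cancer cell lines grown in alpha-modified MEM with insulin, transferrin, selenite and 5% FBS; 1000 cells per well. Drug added in 10-fold concentration steps up to 20 µM; incubated five days under 5% O2, 5% CO2, 90% N2. [3H]thymidine (0.04 µCi/well) added for the last 6 h, incorporation counted. Duplicates per dose; IC50 from exponential least-squares fit.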

Assay [4] concerns the target Phosphatidylinositol 4,5-bisphosphate 3-kinase catalytic subunit alpha isoform (Homo sapiens, UniProt P42336). The assay can be described thus: Inhibition of human recombinant p110alpha. The gist of the method: as §1
Assay [5] can be described thus: Antiproliferative activity against human NZB5 cells. In kind it is functional, cell-based. The gist of the method:
as §2

Sequence of Phosphatidylinositol 4,5-bisphosphate 3-kinase catalytic subunit alpha isoform (P42336 whole entry, canonical isoform): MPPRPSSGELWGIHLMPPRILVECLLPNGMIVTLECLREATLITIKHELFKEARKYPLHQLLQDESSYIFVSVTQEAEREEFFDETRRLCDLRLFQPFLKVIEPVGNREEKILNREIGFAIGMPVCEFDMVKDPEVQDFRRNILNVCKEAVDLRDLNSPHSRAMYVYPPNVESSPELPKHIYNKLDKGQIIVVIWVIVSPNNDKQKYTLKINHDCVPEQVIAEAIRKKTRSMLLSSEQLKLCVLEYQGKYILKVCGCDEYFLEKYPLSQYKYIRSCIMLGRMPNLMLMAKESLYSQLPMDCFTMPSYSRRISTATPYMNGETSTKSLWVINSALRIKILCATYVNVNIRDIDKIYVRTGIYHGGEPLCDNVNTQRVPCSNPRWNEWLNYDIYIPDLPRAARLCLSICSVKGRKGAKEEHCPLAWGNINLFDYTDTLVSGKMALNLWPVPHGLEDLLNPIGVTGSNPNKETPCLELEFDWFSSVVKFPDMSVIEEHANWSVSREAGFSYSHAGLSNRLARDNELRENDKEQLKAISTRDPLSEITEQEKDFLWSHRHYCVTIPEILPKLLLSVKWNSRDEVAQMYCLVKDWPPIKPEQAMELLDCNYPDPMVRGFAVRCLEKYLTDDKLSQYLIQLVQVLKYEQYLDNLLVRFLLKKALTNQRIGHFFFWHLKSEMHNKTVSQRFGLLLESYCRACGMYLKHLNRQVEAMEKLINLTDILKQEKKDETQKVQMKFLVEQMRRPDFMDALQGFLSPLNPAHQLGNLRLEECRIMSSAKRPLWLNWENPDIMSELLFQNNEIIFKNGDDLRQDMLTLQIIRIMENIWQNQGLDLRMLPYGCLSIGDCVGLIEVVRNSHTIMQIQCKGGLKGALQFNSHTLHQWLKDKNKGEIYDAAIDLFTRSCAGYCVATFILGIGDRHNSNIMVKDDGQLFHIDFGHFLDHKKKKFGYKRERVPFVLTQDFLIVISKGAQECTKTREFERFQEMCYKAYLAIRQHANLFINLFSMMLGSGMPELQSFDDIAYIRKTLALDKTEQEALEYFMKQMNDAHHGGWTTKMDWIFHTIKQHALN

`Cc1ccc([N+](=O)[O-])cc1S(=O)(=O)N(C)/N=C/c1cnc2ccccn12`: the IC50 (as a rule, the point on the concentration scale where inhibition reaches its midpoint) was 5.4 µM in assay [1]; more than 10 µM in assay [2]; 0.68 µM in assay [3]; 0.86 µM in assay [4]; 0.35 µM in assay [5].
Regarding `Cc1ccc([N+](=O)[O-])cc1S(=O)(=O)N(C)/N=C/c1cnc2n1CCCC2`, the half-maximal inhibitory concentration (IC50) in assay [1] is more than 10 µM; in assay [2] it was more than 10 µM; in assay [3] it was 10 µM; in assay [4], more than 10 µM; in assay [5] it was 10 µM.
In the case of `Cc1ccc([N+](=O)[O-])cc1S(=O)(=O)N(C)/N=C/c1ncn2ccccc12`, the IC50 is more than 10 µM in assay [1], more than 10 µM in assay [2], more than 10 µM in assay [4] and 3.3 µM in assay [5].
On to `Cc1ccc([N+](=O)[O-])cc1S(=O)(=O)N(C)/N=C/c1cn(C)c2ccccc12`, for which the IC50 in assay [1] is more than 10 µM; in assay [2], more than 10 µM; in assay [3], more than 20 µM; in assay [4] it was more than 10 µM; in assay [5], 15 µM.
With `Cc1ccc([N+](=O)[O-])cc1S(=O)(=O)N(C)/N=C/c1cnc2ccccc2c1`, the IC50 was more than 10 µM in assay [1]; more than 10 µM in assay [2]; 6 µM in assay [3]; more than 10 µM in assay [4]; 3 µM in assay [5].
In the case of `Cc1ccc([N+](=O)[O-])cc1S(=O)(=O)N(C)/N=C/c1cncc2ccccc12`, the IC50 in assay [1] is 3.6 µM; in assay [2], more than 10 µM; in assay [3], 0.5 µM; in assay [4], 0.8 µM; in assay [5], 0.89 µM.
The matching figures for `Cc1ccc([N+](=O)[O-])cc1S(=O)(=O)N(C)/N=C/c1cncc2ccc(Br)cc12`: 9 µM, more than 10 µM, 4.2 µM, 2.2 µM and 5.1 µM.
Turning to `Cc1ccc([N+](=O)[O-])cc1S(=O)(=O)N(C)/N=C/c1onc2ccccc12`, the concentration for half-maximal inhibition (IC50) in assay [1] is more than 10 µM; in assay [2] it was more than 10 µM; in assay [3] it was 3.3 µM; in assay [4] it was 5 µM; in assay [5] it was 3.9 µM.
In the case of `Cc1ccc([N+](=O)[O-])cc1S(=O)(=O)N(C)/N=C/c1coc2ccccc12`, the IC50 was more than 10 µM in assay [1]; more than 10 µM in assay [2]; 8.5 µM in assay [3]; more than 10 µM in assay [4]; 12 µM in assay [5].
`Cc1ccc([N+](=O)[O-])cc1S(=O)(=O)N(C)/N=C/c1cnc2ccc(Br)cn12`: in assay [5], the midpoint of inhibition, the IC50, lay at 0.069 µM.
With `Cc1ccc([N+](=O)[O-])cc1S(=O)(=O)N(C)/N=C/c1ncc2ccccn12`, the IC50 in assay [1] is more than 10 µM; in assay [2], more than 10 µM; in assay [3] it was 1.2 µM; in assay [4] it was more than 10 µM; in assay [5], 2.1 µM.
For the molecule `Cc1ccc([N+](=O)[O-])cc1S(=O)(=O)N(C)/N=C/c1ccnc2ccccc12`, the IC50 in assay [1] is more than 10 µM; in assay [2] it was more than 10 µM; in assay [3], 0.8 µM; in assay [4], 2.3 µM; in assay [5] it was 1.5 µM.
For `Cc1ccc([N+](=O)[O-])cc1S(=O)(=O)N(C)/N=C/c1cncc2cc(Br)ccc12`, the IC50 in assay [1] was more than 10 µM; in assay [2], more than 10 µM; in assay [3] it was 11 µM; in assay [4], more than 10 µM; in assay [5], 6.6 µM.
Turning to `Cc1ccc([N+](=O)[O-])cc1S(=O)(=O)N(C)/N=C/c1cncc2c(Br)cccc12`, the IC50 in assay [1] is more than 10 µM; in assay [2] it was more than 10 µM; in assay [3] it was 12 µM; in assay [4], more than 10 µM; in assay [5], 5.7 µM.
As for `Cc1ccc([N+](=O)[O-])cc1S(=O)(=O)N(C)/N=C/c1cncn1C`, the IC50 is more than 10 µM in assay [1]; more than 10 µM in assay [2]; more than 20 µM in assay [3]; more than 10 µM in assay [4]; more than 20 µM in assay [5].
For `Cc1ccc([N+](=O)[O-])cc1S(=O)(=O)N(C)/N=C/c1csc2ccccc12`, the IC50 in assay [1] is more than 10 µM; in assay [2], more than 10 µM; in assay [3] it was more than 20 µM; in assay [4] it was more than 10 µM; in assay [5], more than 20 µM.
As to `Cc1ccc([N+](=O)[O-])cc1S(=O)(=O)N(C)/N=C/c1cccc2ccccc12`, the 50% inhibitory concentration (IC50) was more than 10 µM in assay [1]; more than 10 µM in assay [2]; more than 20 µM in assay [3]; more than 10 µM in assay [4]; more than 20 µM in assay [5].
